Experimental data of several laboratories.
Protocols differ between the studies behind these lines.
Organism: Plasmodium falciparum
Observed: parasite growth

Structure (SMILES) | technique | strain | time | setting | quantity | value
N=C(CC(O)c1cc2c(F)cc(F)cc2c2cc(C(F)(F)F)ccc12)NCc1ccc(F)cc1 (centres unmarked) | ELISA | 3D7 DD2 |  | blood stage | IC50 | > 100 nM
CCCCCCCCNC(C)C(O)c1ccc(SC(C)C)cc1 (centres unmarked) |  | DD2 |  | drug-resistant strain, blood stage | IC50 | 62.5 nM
N=C(CC(O)c1cc2c(F)cc(F)cc2c2cc(C(F)(F)F)ccc12)Nc1ccc(-c2ccc(F)cc2)cc1 (centres unmarked) | ELISA | 3D7 DD2 |  | blood stage | IC50 | ~5 nM
COc1cc(/C=C2\CCC/C(=C\c3ccc(O)c(OC)c3)C2=O)ccc1O |  | K1 |  | drug-resistant strain, blood stage | EC50 | 1300 nM
N=C(CC(O)c1cc2c(F)cc(F)cc2c2cc(C(F)(F)F)ccc12)Nc1ccc(Br)c(F)c1 (centres unmarked) | ELISA | 3D7 | 72 h | blood stage | IC50 | 5.3 nM
CCN(CC)CCCC(C)Nc1ccnc2cc(Cl)ccc12 (centres unmarked) |  | K1 |  | drug-resistant strain, blood stage | EC50 | 530 nM
CCN1CCN(Cc2ccc(Nc3nc4ccc(Oc5ccnc(NC(=O)C6CCN(C)CC6)c5)cc4n3C)cc2C(F)(F)F)CC1 | flow cytometry | DD2 | 72 h | blood stage | IC90 | 166 nM
c1cc([C@H]2CC[C@]3(CC2)OO[C@]2(O3)C3CC4CC(C3)CC2C4)ccc1OCCN1CCOCC1 |  | W2 |  | drug-resistant strain, blood stage | IC50 | 11 nM
CCN(CC)CCCC(C)Nc1ccnc2cc(Cl)ccc12 (centres unmarked) |  | K1 |  | drug-resistant strain | IC50 | 91.2 nM
COc1cc(/C=C/C(=O)C(=Cc2ccccc2)C(=O)/C=C/c2ccc(O)c(OC)c2)ccc1O |  | K1 |  | drug-resistant strain, blood stage | EC50 | 17100 nM
N=C(N)N/N=C/c1c(Cl)cccc1Cl |  | K1 |  | drug-resistant strain, blood stage | IC50 | 931 nM
COc1cc(/C=C/c2cc(/C=C/c3ccc(O)c(OC)c3)n(-c3cccc([N+](=O)[O-])c3)n2)ccc1O |  | K1 |  | drug-resistant strain, blood stage | EC50 | 16700 nM
CO[C@H]1/C=C/O[C@@]2(C)Oc3c(C)c(O)c4c(O)c(c(/C=N/N5CCN(C)CC5)c(O)c4c3C2=O)NC(=O)/C(C)=C\C=C\[C@H](C)[C@H](O)[C@@H](C)[C@@H](O)[C@@H](C)[C@H](OC(C)=O)[C@@H]1C |  | K1 |  | drug-resistant strain, blood stage | IC50 | 33 nM
COc1cc(/C=C/C(=O)C(=Cc2ccc([N+](=O)[O-])cc2)C(=O)/C=C/c2ccc(O)c(OC)c2)ccc1O |  | K1 |  | drug-resistant strain, blood stage | EC50 | 9100 nM
N=C(CC(O)c1cc2c(F)cc(F)cc2c2cc(C(F)(F)F)ccc12)N1CCC(F)(F)CC1 (centres unmarked) | ELISA | 3D7 | 72 h | blood stage | IC50 | 14.4 nM
CO[C@H]1C[C@H](O[C@@H]2/C(C)=C/C[C@@H]3C[C@@H](C[C@]4(CC[C@H](C)[C@@H](C5CCCCC5)O4)O3)OC(=O)[C@@H]3C=C(C)/C(=N/O)[C@H]4OC/C(=C\C=C\[C@@H]2C)[C@]43O)O[C@@H](C)[C@@H]1O |  | DD2 |  | drug-resistant strain, blood stage | IC50 | 179 nM
N=C(CC(O)c1cc2c(F)cc(F)cc2c2cc(C(F)(F)F)ccc12)Nc1cccc(F)c1 (centres unmarked) | ELISA | 3D7 DD2 |  | blood stage | IC50 | ~2 nM
C[C@@H]1CC[C@H]2[C@@H](C)C(=O)O[C@@H]3O[C@@]4(C)CC[C@@H]1[C@]32OO4 | SYBR Green | 3D7 |  | blood stage | IC50 | 19.5 nM
N=C(CC(O)c1cc2c(F)cc(F)cc2c2cc(C(F)(F)F)ccc12)Nc1ccc(N2CCC(F)(F)CC2)cc1 (centres unmarked) | ELISA | 3D7 | 72 h | blood stage | IC50 | 33.6 nM
COc1cc(/C=C/c2cc(/C=C/c3ccc(O)c(OC)c3)n(-c3ccc(Cl)cc3Cl)n2)ccc1O |  | K1 |  | drug-resistant strain, blood stage | EC50 | 25900 nM
